High-throughput results deposited in PubChem by several laboratories.
Hits are enriched below; roughly 1.8% of the tested compounds scored in any of these assays.
Rev-erbA mod: modulators of human Rev-erb alpha DNA binding. P20393. Rev-erbα–FITC-DNA binding, fluorescence polarization, 90 min. activity, % at 10 µM. hit rate 0.79% among 370,000. AID 1259318;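 active = activity above about 14%, limit read from the data; passing the limit was not always enough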;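 also: 0% = DMSO wells with 35 nM protein and 100% = DMSO wells with 750 nM protein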
Target sequence (P20393 whole entry, looked up): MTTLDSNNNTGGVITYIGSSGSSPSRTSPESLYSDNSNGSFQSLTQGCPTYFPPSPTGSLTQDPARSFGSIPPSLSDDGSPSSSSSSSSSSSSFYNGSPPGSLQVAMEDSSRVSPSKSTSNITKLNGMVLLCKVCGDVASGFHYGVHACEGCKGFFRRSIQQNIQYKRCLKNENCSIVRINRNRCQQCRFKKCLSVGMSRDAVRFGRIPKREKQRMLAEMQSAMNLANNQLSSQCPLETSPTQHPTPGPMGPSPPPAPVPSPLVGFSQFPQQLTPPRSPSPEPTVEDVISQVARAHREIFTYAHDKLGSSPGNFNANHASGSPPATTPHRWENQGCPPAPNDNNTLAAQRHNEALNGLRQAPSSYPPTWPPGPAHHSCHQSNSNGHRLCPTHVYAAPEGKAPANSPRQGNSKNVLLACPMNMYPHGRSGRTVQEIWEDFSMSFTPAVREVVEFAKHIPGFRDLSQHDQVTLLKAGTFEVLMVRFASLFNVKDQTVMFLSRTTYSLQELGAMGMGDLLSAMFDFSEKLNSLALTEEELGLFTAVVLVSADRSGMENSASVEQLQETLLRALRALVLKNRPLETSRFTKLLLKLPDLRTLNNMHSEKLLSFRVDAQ
PG9 binder: small molecules binding HIV-1 gp120 antibody PG9. hit rate 0.43% among 360,000. AID 624416. inhibition, % at 6.7 µM. TR-FRET gp120-PG9 antibody binding; in the data active = inhibition above about 8.5%
NR2E3 ag-1: activates human photoreceptor nuclear receptor NR2E3; GST-NR2E3/biotin-RetCOR TR-FRET, 1536-well; AID 2300; hit rate 0.12% among 320,000; Q9Y5X4; inhibition of corepressor binding, % at 4.78 µM;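 active = percent inhibition above the cutoff of mean plus 3 SD of all tested compounds, set per screening campaign, cut at about 20% in these data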;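 also: 0% = DMSO wells and 100% = biotin wells as full block of FRET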
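Material: NR2E3–RetCOR corepressor complex / Amount: 1.35 nM GST-NR2E3 / Medium: Tris pH 7.5 / Compound: single nominal compound dose of 4.8 µM / Incubation: 5 h at 4 °C / Technique: TR-FRET, Eu(K)-anti-GST donor, streptavidin-D2 acceptor, ex 340, em 617/671 nm / Read-out basis: percent loss of FRET ratio relative to control wells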
GalR3 antagonist: antagonists of human GalR3 | O60755 | HEK293 GalR3-CNG cAMP membrane potential fluorescence; galR3 body fused to GalR1 C-terminus | inhibition, % at 3 µM | hit rate 0.44% among 360,000 | AID 651719;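 active = inhibition above the screen-wide average plus 3 SD, cut at about 13% in these data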;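 also: forskolin and galanin both at EC90 stimulate the cells; cAMP rise reported by CNG channel membrane potential dye signal; 0% = forskolin plus galanin with DMSO and 100% = forskolin alone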
NR2E3 ag-2: agonists of human NR2E3 nuclear receptor | inhibition of corepressor binding, % at 3.98 µM | hit rate 0.35% among 360,000 | Q9Y5X4 | CHO-S Gal4-NCOR/VP16-NR2E3 two-hybrid, luciferase;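 active = inhibition above the mean of all tested compounds plus 3 SD, cut at about 70% in these data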;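 also: 0% = DMSO with NR2E3 transfected cells and 100% = cells lacking NR2E3 construct; higher means lower luciferase signal from less NR2E3 corepressor binding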
NR1D1 mod conf: confirmation of modulators of human Rev-erb alpha DNA binding | shares compounds with Rev-erbA mod | Rev-erb alpha FITC-DNA binding, fluorescence polarization, 90 min | activation, % at 25 µM | hit rate 61% among 3,000 | AID 1259319;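 active = activation at or above a set limit, or at least 3 SD above the negative control mean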;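 also: 0% = 35 nM protein with DMSO and 100% = 750 nM protein high control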
RORg counter: RORgamma DNA-binding activity, dose-response counter-screen. shares compounds with Rev-erbA mod. purified RORgamma protein-FITC-DNA binding, fluorescence polarization. IC50, µM. hit rate 8% among 910. AID 1259320;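 active = Compounds whose fitted half-maximal concentration for disrupting protein-DNA binding is below 10 micromolar; the record names Rev-erb in its text, so the target is in doubt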
The depositor's hits bear a star; i = inactive; x = not tested or not shown.

SMILES | Rev-erbA mod | PG9 binder | NR2E3 ag-1 | GalR3 antagonist | NR2E3 ag-2 | NR1D1 mod conf | others
Cc1cc(C)cc(N2CC(O)=C(c3nc4ccccc4c(=O)[nH]3)C2=N)c1 | 21* | 6 | -25 | -2 | -33 | 33* | RORg counter=>40
CCCCCCc1nc2c(=O)[nH]c3ccccc3c2o1 | 52* | 2 | 1 | -3 | -22 | 11
O=C(NCCCN1CCOCC1)c1ccc2c(c1)N(Cc1ccc(F)cc1)CCS2 | -3 | -1 | 2 | 1 | -47 | x
O=[N+]([O-])c1ccc(N2CCCCC2)s1 | 23* | -3 | -3 | -6 | 1 | 18*
COc1ccc2nc(NC(=O)C(NS(=O)(=O)c3cccc4nsnc34)C(C)C)sc2c1 (stereo unspecified) | 31* | 0 | 5 | 2 | 12 | 18*
Cc1c(N/C=C/C(=O)C(F)(F)F)c(=O)n(-c2ccccc2)n1C | 5 | -1 | 0 | -6 | -6 | x
COc1ccc2c(c1)c(=O)oc1cc(OCC(=O)NC3CC3)ccc12 | 24* | -2 | 0 | -3 | -20 | 34* | RORg counter=i
Cc1cc2cc(CN(Cc3ccc4c(c3)OCO4)C(=O)c3cnccn3)c3nnnn3c2cc1C | 6 | 1 | -1 | -2 | -25 | x
N#C/C(=C\c1ccccc1C(F)(F)F)C(=O)Nc1ccccc1 | -2 | 1 | -1 | -5 | -23 | x
Cn1c2ccccc2c(=O)c2c(=O)n(C3CCCCCC3)c(C3CCCCC3)nc21 | 161* | -3 | x | -1 | -35 | 79*
CSc1nc2cc(C)nn2c(-c2ccccc2Cl)c1C#N | 42* | -1 | -5 | -5 | 1 | 15
COC(=O)[C@]12CCCCC=C1N(Cc1ccc(OC)cc1)C(=O)[C@@H]2CC(=O)N1CCN(C(=O)C2CC2)CC1 | -2 | x | x | x | x | x
Nc1ccc2c(c1)Cc1cc([N+](=O)[O-])ccc1-2 | 7 | -4 | -2 | -3 | -26 | x
CC1CCc2sc(C(=O)Nc3nnc(SCc4ccc(F)cc4)s3)cc2C1 (stereo unspecified) | 30* | 8 | 2 | 7 | -42 | 17
COc1ccccc1-c1cc(-c2ccccc2)nc(SC(C(N)=O)c2ccccc2)c1C#N (stereo unspecified) | 39* | 8 | 6 | -3 | -15 | 20*
CC1CCCN(c2ccc([N+](=O)[O-])s2)C1 (stereo unspecified) | 31* | -4 | x | -2 | -16 | 15
NC(=O)c1c(N)[nH]c(C(=O)c2ccccc2)c1-c1cccc2ccccc12 | -4 | x | x | x | x | x
CCCOc1cccc(-c2nnc(NC(=O)c3ccco3)s2)c1 | 23* | 1 | 3 | -2 | -42 | 5
CCCCOc1ccc(C(=O)n2ccc3ccc(-c4ccc5ccn(Cc6cccc(C(=O)OC)c6)c5c4)cc32)cc1 | 37* | x | x | x | x | 21*
O=C(NCc1ccccn1)c1ccc(Cn2c(=S)[nH]c3ccc(Br)cc3c2=O)cc1 | 42* | -1 | 2 | 3 | -6 | 35* | RORg counter=>40
COC(=O)c1ccc2c(C3(c4c[nH]c5ccccc45)CCN(C(=O)OC(C)(C)C)CC3)c[nH]c2c1 | 2 | x | x | x | x | x
Cc1ccsc1C(=O)NNC(=O)c1cccc(S(=O)(=O)N2CCCC2)c1 | 18* | 2 | 3 | -4 | -10 | -5
COCCSc1ncccc1-c1nc2ccccc2[nH]1 | -2 | x | x | x | x | x
COc1ccc(C#Cc2ccc(C3=CC(=O)CC(C)(C)C3=O)cc2)cc1 | 153* | 4 | x | -6 | -84 | 51* | RORg counter=>40
CCOC(=O)c1ccc(NC(=O)C2CC(O)CN2S(=O)(=O)c2ccc(C)cc2)cc1 (stereo unspecified) | 21* | 1 | x | -2 | 2 | 1
SMILES | Rev-erbA mod | PG9 binder | NR2E3 ag-1 | GalR3 antagonist | NR2E3 ag-2 | NR1D1 mod conf | others
CCOC(=O)c1c(NC(=S)Nc2ccc(C)cc2)sc2c1CCC2 | 76* | -2 | 3 | -11 | -9 | 84* | RORg counter=>40
c1ccc(-c2cccc3[nH]cc(-c4ccccc4)c23)cc1 | -1 | x | x | x | x | x
CNS(=O)(=O)/C=C/c1ccccc1CCNC(=O)OC(C)(C)C | -3 | x | x | x | x | x
CCOC(=O)[C@@]12CN(C(=O)OC(C)(C)C)CC=C1N(Cc1ccc(OC)cc1)C(=O)[C@H]2CC(=O)N1CCC(c2ccccc2)CC1 | -2 | x | x | x | x | x
COc1ccccc1Oc1ccc2c(c1)C(=O)N(c1cccc(O)c1)C2=O | -3 | 1 | 3 | -2 | -58 | x
O=C1CC(c2ccccc2)Cc2nc(N3CCc4ccccc43)ncc21 (stereo unspecified) | 30* | -2 | 6 | -3 | -14 | 23*
Cc1ccc(/C(N)=N/OC(=O)CCC2CCCCC2)cc1 | 2 | 0 | 0 | -3 | 7 | x
COC(=O)C1CN(Cc2ccc(F)cc2)CCS(=O)(=O)N1Cc1cn(Cc2ccc(C)cc2)nn1 (stereo unspecified) | 0 | x | x | x | x | x
COc1ccc(-c2c(Cc3ccccc3)nc(NC(=O)c3ccccc3)n2Cc2ccccc2)cc1 | 8 | x | x | x | x | x
CCCCn1c2c(c(=N)c3ccccc31)CCC2 | 0 | 1 | 2 | -4 | -21 | x
CCCCNc1c2c3c(cccc3n(C)c1=O)C(=O)c1ccccc1-2 | x | x | -1 | x | -16 | x
Oc1c(N=NC(=S)Nc2ccccc2F)c2ccccc2n1Cc1ccccc1 | 2 | -3 | 1 | 5 | -23 | x
Cc1cc(NC(=O)COC(=O)c2oc3c(ccc4ccccc43)c2C)no1 | -5 | 5 | -2 | 0 | 27 | x
Cc1cc(NC(=O)CSc2nc3c(cc2C#N)CCCC3)no1 | 35* | 0 | -1 | 4 | -82 | 26*
Cc1n[nH]c(C)c1S(=O)(=O)NCCc1ccccc1F | -3 | x | x | x | x | x
O=C(N1CCC(C(O)(c2ccccc2)c2ccccc2)CC1)n1ncc(C(O)(c2ccccc2)c2ccccc2)n1 | 10 | x | x | x | x | x
CCn1c(O)c(N=NC(=O)CNc2cccc(C)c2)c2ccccc21 | -7 | -3 | 3 | -7 | 8 | x
CCOC(=O)c1sc2nc(C)nc(Nc3ccc(OC)cc3)c2c1C | 31* | 2 | -2 | -9 | -10 | 13
N#Cc1nc(-c2ccccc2F)oc1N1CCN(C(=O)c2ccco2)CC1 | -1 | 0 | 3 | -2 | -7 | x
Cc1cccc(C(=O)OCC(=O)c2cccc(Br)c2)c1O | 19* | 1 | 1 | -1 | 5 | 5
O=C1CN(c2nc(-c3ccccc3)c3cc(Cl)ccc3n2)c2ccccc2N1 | 32* | -2 | -2 | -10 | 15 | -1
CC(=O)O[C@H]1C[C@@]2(C)[C@@H](C[C@@H](O)C3[C@]2(C)CC[C@H]2[C@H](C)[C@H](O)CC[C@]32C)/C1=C(/CCC=C(C)C)C(=O)O (stereo partly specified) | 1 | x | x | x | x | x
O=C(CCn1c(=S)[nH]c2cc3c(cc2c1=O)OCO3)NCCc1ccccc1Cl | 23* | -1 | x | -2 | 12 | 13*
Cc1cc(SCCC(=O)O)nc2ccccc12 | -2 | 5 | 3 | -1 | 5 | x
